Screens deposited in PubChem by several laboratories.
HNF4A DNA FP = change in binding of human HNF4 alpha to DNA; P41235; HNF4a-FITC DNA binding, fluorescence polarization, 1 h; activity change, % at 10 µM; actives 0.3% (n = 360,000); in the data active = activity change above about 30%, passing the limit was not always enough
Target sequence (P41235 whole entry, looked up): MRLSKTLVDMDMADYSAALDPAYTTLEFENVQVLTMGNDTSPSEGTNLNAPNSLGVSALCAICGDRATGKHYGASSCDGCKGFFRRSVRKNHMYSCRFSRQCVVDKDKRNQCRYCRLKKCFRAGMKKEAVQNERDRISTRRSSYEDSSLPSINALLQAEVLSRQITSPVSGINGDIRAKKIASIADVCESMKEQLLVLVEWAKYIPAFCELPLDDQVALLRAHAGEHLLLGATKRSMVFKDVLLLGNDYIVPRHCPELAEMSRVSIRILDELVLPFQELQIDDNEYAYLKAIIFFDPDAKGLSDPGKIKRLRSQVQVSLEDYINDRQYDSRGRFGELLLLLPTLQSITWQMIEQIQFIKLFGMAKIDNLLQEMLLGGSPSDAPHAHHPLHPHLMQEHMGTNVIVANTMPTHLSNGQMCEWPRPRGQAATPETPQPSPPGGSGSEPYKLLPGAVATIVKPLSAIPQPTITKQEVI
CSN inh = blocks human CSN-mediated cullin deneddylation; actives 0.38% (n = 360,000); Purified CSN, SCF-Nedd8-OG deneddylation, fluorescence polarization; inhibition, % at 12.5 µM; AID 651999;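 active = pattern-corrected inhibition above about 35%, with an unprinted fluorescence ratio check between 0.5 and 1.5, limit read from the data, passing the limit was not always enough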
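test system = HEK293T-derived human Csn5 enzyme | amount = 0.24 nM Csn5 enzyme, final concentration | medium = Tris/NaCl/DTT buffer, pH 7.5 | schedule = 90 min reaction at room temperature | signal = FP | evaluation = inhibition of Csn5 cleavage, % | compound dosing = single dose of 12.5 µM compound with 0.25% DMSO | probe or stimulus = 10 nM SCFSkp2-Nedd8OG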
TPT1 inh = C. albicans TPT1 enzyme inhibition. recombinant caTPT1, FP RNA substrate dephosphorylation. inhibition, % at 5 µM. actives 0.81% (n = 300,000);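 active = inhibition above the mean of all tested compounds plus 3 SD, set per screening campaign, cut at about 24% in these data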
Myeloid diff 2 = compounds promoting myeloid differentiation. ER-HoxA9 myeloid progenitors, lysozyme-GFP differentiation, flow cytometry. calls only at 10 µM. actives 1% (n = 360,000). AID 624256;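 active = normalized GFP-positive differentiation at or above the plate's own cutoff, the solvent-only control mean plus 3 SD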;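 also: cells exposed to compound for four days before flow analysis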
Rpn11 inh = blocks the human proteasome subunit Rpn11; inhibition, % at 20 µM; actives 0.59% (n = 360,000); O00487; AID 588493; human 26S proteasome, Ub4-pepOG fluorescence polarization; 20S core pre-blocked with epoxomicin;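 active = inhibition at 20 µM, scaled to each plate's controls, above about 33%, limit read from the data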
Myeloid diff = promotes myeloid progenitor differentiation | shares compounds with Myeloid diff 2 | ER-HoxA9 myeloid progenitors, GFP/Mac1 double-positive flow | calls only | actives 2% (n = 2,300) | AID 651706;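 active = share of green or green-and-red cells above 9 and 9% in run 1 or 4 and 3% in run 2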
GFP autofluor = compound fluorescence in myeloid differentiation counter-screen. shares compounds with Myeloid diff 2. ER-HoxA9 myeloid progenitors, no estrogen, GFP autofluorescence flow cytometry; vehicle wells 0%, positive control 100%. fluorescence response, % (concentration not given with the values). actives 7.4% (n = 2,300). AID 651707;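 active = over 5% cells positive for green fluorescent reporter, or over 2% positive for both it and APC stain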
A number is an active result; n = inactive; u = inconclusive; x = no result shown; + = active, no number. Shown are actives, neighbours in structure and some others; about 2.3% of the full set was active somewhere.

SMILES	HNF4A DNA FP	CSN inh	TPT1 inh	Myeloid diff 2	Rpn11 inh	Myeloid diff	GFP autofluor
CCOC(=O)c1c(-c2ccc(OC)cc2)csc1NC(=O)CSc1ncnc2sccc12	n	n	n	n	n	n	n
O=C(Nc1nccs1)C1CCCN(S(=O)(=O)c2cccc3cccnc23)C1 (stereo not drawn)	n	n	n	n	n	n	n
CC(=O)NNc1ncnc2ccccc12	n	n	n	n	n	x	x
CCOC(=O)N1CCN(c2ccc(Cl)c(Cl)c2)CC1	n	n	n	+	n	n	n
c1ccc(Cn2nnc3c(N4CCCC4)ncnc32)cc1	n	n	n	+	n	n	n
Cc1ccc(C2(C)NC(=O)N(CC(=O)Nc3cc(S(=O)(=O)N4CCCCC4)ccc3OC(C)C)C2=O)cc1 (stereo not drawn)	n	n	n	+	n	n	n
CC(=O)c1ccc(-c2cnc3c(NC=O)cc(-c4ccccc4Oc4ccccc4)cn23)cc1	n	n	x	n	n	n	n
O=C(Nc1ccncc1Cl)c1ccncc1	n	n	n	n	n	x	x
Cc1ccccc1C(=O)Nc1ccc2c(C#N)c3nc4ccccc4nc3n2c1	n	n	n	+	n	n	2.3
O=c1[nH][nH]c2c1[C@H](C1CCCC1)O[C@H](CCc1ccccc1)C2	n	n	x	n	x	x	x
CCCNC(=O)COC(=O)c1ccccc1OCc1ccc(Cl)cc1	n	n	n	+	n	n	n
Cc1ccccc1C(=O)N/N=C/c1ccc([N+](=O)[O-])s1	n	n	n	n	n	x	x
O=C(N/N=C/c1ccc2c(c1)OCO2)c1cc2ccccc2o1	n	n	n	n	n	x	x
CC(=O)Nc1ccc(S(=O)(=O)N(C)C2CCN(C)CC2)cc1	n	n	n	n	n	x	x
OC[C@@H]1CN(Cc2ccc3c(c2)OCO3)C[C@H](n2cnc3c(NCc4ccc(F)cc4)ncnc32)O1	n	n	x	n	n	x	x
CCOc1ccc(C2NC(=O)NC(C)=C2[N+](=O)[O-])cc1OC (stereo not drawn)	n	n	n	n	n	x	x
O=C(NCc1cccnc1)C1Cc2c(-c3ccc(Cl)cc3)ccnc2O1 (stereo not drawn)	n	n	x	+	n	n	n
Cc1ccc(NC(=O)C2CCCN(C3=NS(=O)(=O)c4ccccc43)C2)c(O)c1 (stereo not drawn)	n	n	x	+	n	n	21
Cc1nn(-c2ccccc2)c2sc(C(=O)NNC(=O)COc3ccccc3)cc12	n	n	n	+	n	n	n
NC(=O)CN1C(=O)C(=O)N(Cc2cccc(C(F)(F)F)c2)C1=O	n	n	n	n	n	x	x
Nc1[nH]c(C(=O)c2ccccc2)c(-c2ccncc2)c1C(=O)NC1CC1	n	n	x	n	x	x	x
COc1cc(C#Cc2c(-c3cncn3C)n(C)c3ccc(-c4ccc5[nH]ccc5c4)cc23)cc(OC)c1	n	n	x	n	n	n	98
CC1(C)OC(=O)C(=Cc2ccc(-c3ccc(Cl)c(C(=O)O)c3)o2)C(=O)O1	n	n	n	n	n	x	x
CN(C)CCNC(=O)c1cccc(-c2cnc3c(NC=O)cc(/C=C/c4ccccc4)cn23)c1	n	n	x	n	n	x	x
COc1ccccc1NS(=O)(=O)c1ccccc1C#N	n	n	n	n	n	n	n
SMILES	HNF4A DNA FP	CSN inh	TPT1 inh	Myeloid diff 2	Rpn11 inh	Myeloid diff	GFP autofluor
C#CCN(C[C@@H]1[C@@H](OC(=O)NCc2ccccc2)[C@@H](OC(=O)NCc2ccccc2)CN(C(=O)OC(C)C)N1C(=O)OC(C)C)S(=O)(=O)c1ccc(C)cc1	n	n	x	n	n	x	x
CCCc1cc(=O)[nH]c(SCC(=O)Nc2ccccc2C#N)n1	n	n	n	n	n	n	n
COc1ccc(OC)c(S(=O)(=O)N2CCC(C(=O)NCc3ccccc3OC)CC2)c1	n	n	n	n	n	x	x
Cc1ccc(-c2ccc(CCC(=O)O)n2CC2CCCO2)cc1 (stereo not drawn)	n	n	n	n	n	x	x
CC(C)CC(O)(CC(C)C)C(=O)NNc1ccccc1	n	n	n	n	n	x	x
COc1ccc(CCNC(=O)c2nn(C)cc2Cl)cc1	n	n	n	+	n	n	n
CCOc1ccc(C(C)=O)cc1CC(C(N)=O)C(N)=O	n	n	n	+	n	n	n
CCN(CC)CCOc1cc2c(nn1)Oc1ccccc1N2C	n	n	n	n	n	n	n
NC(=O)CCC(NS(=O)(=O)c1ccc(Cl)cc1)C(=O)NCC1CCCCC1 (stereo not drawn)	n	n	n	n	n	n	n
O=C(Nc1ccc2c(c1)OCCO2)c1[nH]c(C(F)(F)F)nc1-c1ccccc1	n	n	x	n	n	x	x
CN(C)c1ccc(-c2cc(NC=O)c3ncc(-c4ccc(F)c(Cl)c4)n3c2)cc1	n	n	x	+	x	n	n
COc1ccc(-c2nc(N)ncc2Oc2ccccc2Br)c(O)c1	n	n	n	+	n	n	n
COc1ccc(NC(=S)N2CCC3CC2c2cc(-c4ccc5c(c4)OCO5)ccc23)c(OC)c1 (stereo not drawn)	n	n	x	n	n	x	x
CC1=Nc2nc(N3CCCCC3)c(C#N)c3c4c(nc(c23)N1)N(c1ccc(C(C)C)cc1)C(=O)C4	n	n	n	+	n	n	n
CC[N+](C)(CC)CCOC(=O)C(O)(c1ccccc1)C1CCCCC1 (stereo not drawn)	n	n	n	u	n	x	x
CSCCC(C(=O)NCc1ccccc1)n1c(-c2ccc3c(c2)CCO3)nc2ccccc21 (stereo not drawn)	n	n	x	n	x	x	x
COc1ccc(OC)c(S(=O)(=O)N2CCC(C(=O)NCc3ccccc3)CC2)c1	n	n	n	n	n	n	n
Nc1ncnc2c1ncn2[C@@H]1O[C@H](CCC(=O)NCc2ccccc2)[C@@H](O)[C@H]1O	n	n	x	n	n	x	x
COc1ccc(-c2nc(NC(=O)C3CC(=O)N(Cc4ccco4)C3)sc2C)cc1 (stereo not drawn)	n	n	x	n	n	n	n
Cc1noc(C)c1NC(=O)Nc1ccc2c(c1)C(=O)N([C@H](C)CO)C[C@H](C)[C@H](CN(C)C)O2	n	n	x	n	n	x	x
CC(=O)NS(=O)(=O)c1ccc(NC(=O)[C@@H]2CCCN2S(=O)(=O)c2ccc(Cl)cc2)cc1	n	n	x	n	n	x	x
Cc1csc(-c2cc(C(=O)NCc3cc(C(F)(F)F)cc(C(F)(F)F)c3)n[nH]2)c1	n	n	x	+	n	n	n
CCN1CCN(c2ccc(S(=O)(=O)N3CCCCC3)cc2NC(=O)/C=C/c2ccc(OC(F)F)cc2)CC1	n	n	n	n	n	n	n
O=C(c1noc2c1CCCCC2)N1CCN(C(c2ccccc2)c2ccccc2)CC1	n	n	x	n	n	x	x
Cc1sc(NC(=O)CSc2n[nH]c(N)n2)c(C#N)c1C	n	n	x	+	n	n	16
Cc1ccc(C2=NN(S(C)(=O)=O)C(c3cccs3)C2)cc1 (stereo not drawn)	n	n	n	n	n	n	n
Cc1ccc(C)c(S(=O)(=O)N/N=C/c2ccc(N3CCOCC3)cc2)c1	n	n	n	n	n	x	x
COc1ccc(CC(=O)NNC(=O)c2ccc(SCc3cc(F)ccc3F)c([N+](=O)[O-])c2)cc1	n	n	n	n	n	n	n
COc1ccc(C2/C(=C(/O)c3ccc(F)cc3)C(=O)C(=O)N2CCCN(C)C)cc1 (stereo not drawn)	n	n	x	n	n	x	x
